Source: PubChem BioAssay (several laboratories)
An excerpt weighted towards active compounds, which were near 1.6% of everything screened.
p97 inhibitor – blocks human p97 ATPase activity; inhibition, % at 8 µM; P55072; recombinant p97 ATPase, Kinase-Glo ATP luminescence, 3 h; AID 1481; hit rate 0.42% among 220,000; in the data active = inhibition above about 15%;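 also: 0% = DMSO vehicle and 100% = wells lacking enzyme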
p47phox inh – p47phox (human) inhibition | P14598 | p47phox/p22phox peptide binding, fluorescence polarization, 2 h | inhibition, % at 24.7 µM | hit rate 0.53% among 220,000;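 also: 0% = p47phox with labelled peptide and 100% = labelled peptide alone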
UBC9 SUMO inh – blocks human SUMOylation mediated by UBC9 | HTRF SUMOylation assay, SAE1/SAE2 + UBC9, in vitro | inhibition, % at 35 µM | hit rate 0.36% among 290,000 | AID 2006; in the data active = inhibition above about 50%, passing the limit was not always enough
Target sequence (P63279 whole entry, looked up): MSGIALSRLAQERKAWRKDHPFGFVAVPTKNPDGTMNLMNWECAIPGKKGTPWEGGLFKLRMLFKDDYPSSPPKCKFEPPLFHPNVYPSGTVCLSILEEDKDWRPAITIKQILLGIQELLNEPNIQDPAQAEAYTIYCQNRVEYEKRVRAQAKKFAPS
eIF4E-4G inh – inhibitors of eIF4E and eIF4G interaction in translation initiation; P63073+Q04637; TR-FRET eIF4E-eIF4GI(517-606) binding, 2 h; hit rate 0.37% among 220,000; inhibition, % at 21.7 µM;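 also: 0% = full FRET control wells and 100% = background wells lacking eIF4GI fragment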
14-3-3 Bad PPI – disrupts binding of bovine 14-3-3 zeta to phospho-Bad peptide | P63103 | TR-FRET 14-3-3zeta/Dy647-pBad peptide displacement, 1 h | inhibition, % at 21.7 µM | hit rate 0.71% among 220,000 | AID 781;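 active = inhibition above about 70%, limit read from the data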;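 also: 0% = full 14-3-3 plus peptide FRET controls and 100% = background without 14-3-3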
Target sequence (P63103 whole entry, looked up): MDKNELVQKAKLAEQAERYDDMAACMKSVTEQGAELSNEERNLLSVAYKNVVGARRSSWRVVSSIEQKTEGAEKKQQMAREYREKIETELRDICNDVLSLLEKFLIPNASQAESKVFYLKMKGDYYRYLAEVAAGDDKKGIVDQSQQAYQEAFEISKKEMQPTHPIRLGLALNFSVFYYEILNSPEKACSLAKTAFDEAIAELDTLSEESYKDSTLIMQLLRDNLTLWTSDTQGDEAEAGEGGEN
TbMetRS inhib – blocks T. brucei methionyl-tRNA synthetase activity. purified T. brucei MetRS, ATP depletion, Kinase-Glo luminescence. inhibition, % at 11.9 µM. hit rate 0.4% among 360,000. AID 624268;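 active = inhibition above a per-plate cutoff of the control wells' mean inhibition plus 3 SD, cut at about 5.5% in these data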;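 also: 0% = DMSO wells median and 100% = median of wells with control inhibitor compound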
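Material – parasite MetRS enzyme · Medium – HEPES-MgCl2-KCl buffer plus DTT, spermine, BSA, pyrophosphatase · Reagent – ATP, methionine and E. coli bulk tRNA substrates · Times – 15 min enzyme-compound preincubation, 2 h reaction, 10 min detection, 25 °C · Measured by – luminescence of leftover ATP · Evaluation – percent inhibition relative to median high and low control wells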
An asterisk follows results filed as active; · = not tested or not shown; + = active, no number; [ ] = remark or other dose.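 The calls were made as follows, unless noted: active = inhibition above about 30% (limit read from the data); inactive = the rest.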

SMILES	p97 inhibitor	p47phox inh	UBC9 SUMO inh	eIF4E-4G inh	14-3-3 Bad PPI	TbMetRS inhib
N=C1S/C(=C\c2ccco2)C(=O)N1c1nccs1	3.7	-30.2	94.1*	-1.2	-5.9	0.5
Cc1[nH]n(-c2ccccc2)c(=S)c1C=Nc1cccc([N+](=O)[O-])c1	-0.9	89.0*	-8.9	54.8*	-15.8	-0.2
CS(=O)(=O)N1CCN(c2ccc([N+](=O)[O-])c(NCc3ccc(Cl)cc3)c2)CC1	4.7	5.3	12.5	3.8	71.5*	-1.2
COc1ccc([C@H]2C[C@@H](O)[C@H](n3cc(COC(=O)c4ccccc4)nn3)CN2C(=O)c2cccs2)cc1	·	·	·	·	·	0.1
CCC(=O)N(C1=C(NC)C(=O)c2ccccc2C1=O)C(C)C	2.5	4.6	32.4	2.1	-7.0	-0.1
C[C@H](NC(=O)c1ccco1)C(=O)N1CCN(c2ccc(C(F)(F)F)cn2)CC1	·	·	·	·	·	-0.2
Cc1ccc(S(=O)(=O)N2C[C@H]3N(C(=O)OC(C)C)N(C(=O)OC(C)C)C[C@H](OC(=O)Nc4c(C)noc4C)[C@@]3(O)C2)cc1	·	·	·	·	·	-0.6
CCCS(=O)(=O)N1CCN(S(=O)(=O)c2ccccc2)CC1	1.9	-3.6	11.7	63.5*	5.2	1.0
CCCCOCCCNC(=O)C[C@@H]1C[C@@]2(C(=O)OC)CCCCC=C2N(Cc2cccc3ccccc23)C1=O	·	·	·	·	·	-0.7
O=C1OC(c2ccc(F)cc2)=C/C1=C\c1ccc([N+](=O)[O-])o1	6.3	-1.7	51.5*	-1.0	-12.8	·
COc1ccccc1N1CCN(Cc2cc(Br)c(O)c3ncccc23)CC1	-1.0	21.3	-0.5	0.9	4.4	-1.0
CCOc1ccc(NC(=O)CN2CCN(c3ccc(F)cc3)CC2)cc1	·	·	11.9	·	·	-0.3
O=C(c1cccnc1)N1CCN(Cc2ccc3ccccc3c2)CC1	·	·	10.4	·	·	-0.5
N#Cc1ccc(C(c2nnnn2Cc2ccccc2)N2CCCC2)cc1 (centres undefined)	4.5	-14.9	-9.1	4.8	70.0*	-0.5
Cc1ccc(C2c3[nH]c4ccccc4c3C[C@H]3C(=O)N(c4ccccc4C(=O)N4CCC[C@@H]4C(=O)O)C(=O)N23)cc1 (some centres undefined)	·	·	1.4	·	·	4.5
Cc1cc2nc3c(=O)[nH]c(=O)[nH]c3nc2c([N+](=O)[O-])c1N	14.1	-147.8	75.6*	50.3*	73.2*	-0.3
COc1cc2c(c(Br)c1N)-c1cc(Br)c(N)cc1C2=O	·	·	·	·	·	-0.2
O=C(CN(C(=O)Cn1nnc(-c2cccs2)n1)c1ccc2c(c1)OCCO2)NCC1CCCO1 (centres undefined)	3.7	2.0	3.6	-5.5	-9.4	-0.5
COc1cc(-c2coc3c(C(=O)NCc4ccc(C(F)(F)F)cc4)cccc23)ccc1O	·	·	·	·	·	0.0
CCCS(=O)(=O)NC(=O)C1(C)CCN(C(=O)c2cccc(OC(F)(F)F)c2)C1 (centres undefined)	·	·	·	·	·	0.0
CCOc1cc(C2C3=C(CC(C)(C)CC3=O)N(CCOC)C3=C2C(=O)CC(C)(C)C3)ccc1O	·	·	1.0	·	·	-0.6
CN(/N=C/c1ccc(-c2ccc([N+](=O)[O-])cc2)o1)c1ccccc1	·	·	30.3	·	·	0.0
CCCCCCCCCC(=O)N/N=C/c1ccc(C)s1	-2.3	-1.4	-23.1	52.5*[fluorescence artefact?]	-2.5	0.4
CC(=O)c1cccc(NC(=O)c2nc(-c3ccccc3)oc2C)c1	0.6	-22.5	6.2	39.6*	-18.4	-0.5
Cc1ccc(C)c(S(=O)(=O)N2CCN(CC(=O)N3CCc4ccccc4C3)CC2)c1	-2.8	3.6	25.4	10.8	86.2*[fluorescence artefact?]	-1.1
SMILES	p97 inhibitor	p47phox inh	UBC9 SUMO inh	eIF4E-4G inh	14-3-3 Bad PPI	TbMetRS inhib
COc1cccc(C(=O)N2CCN(Cc3ccccc3C(F)(F)F)CC2)c1	-4.2	-7.4	-4.6	-1.4	74.0*	-1.2
Cc1ccc(C2=NN=C(NC(=O)C(F)(F)F)SC2)cc1	4.2	3.0	-33.1	1.8	-8.7	0.5
Cc1ccc(S(=O)(=O)N2CC3C(=O)C[C@@H](c4ccccc4)N(S(=O)(=O)c4cccc(Cl)c4)C3CC2c2ccccc2)cc1 (some centres undefined)	·	·	·	·	·	0.4
CN(C)CCCNS(=O)(=O)c1ccc(N2CCC(c3ccc(Cl)cc3)=N2)cc1	1.5	40.6*	65.2*	2.5	17.8	·
O=C1CC(=C(c2ccccc2)c2ccccc2)C(=O)N1CCCCN1CCN(c2ccccc2)CC1	-1.3	-70.0	-19.6	7.2	76.2*	-0.3
C=CCSc1nnc(-c2ccncc2)n1-c1ccc(OCC)cc1	-1.3	+	-6.5	1.7	7.8	-0.4
Cc1cc2c(C)nc(N/N=C/c3ccc([N+](=O)[O-])cc3)nc2o1	0.0	44.1*	29.6	17.7	48.1	-1.0
COc1ccc(C2N=C(c3ccccc3)NO2)cc1OC (centres undefined)	·	·	12.7	·	·	-0.2
Cc1ccc(CNc2oc(C)nc2C#N)cc1	8.2	-2.2	14.0	1.9	88.6*	-0.1
COc1ccc(S(=O)(=O)N2CCN(C(=O)c3cc(C)nc4ccccc34)CC2)cc1OC	·	·	·	·	·	-0.1
COc1ccccc1OCCCCCc1c(C)n[nH]c1C	-8.1	-7.8	19.0	-1.6	72.3*	-0.4
CC1(C(=O)Nc2ccc(Cl)c(Cl)c2)CCN1C(=O)C1CCCCC1 (centres undefined)	·	·	·	·	·	-0.2
Cn1nc(C(=O)NCCOc2ccccc2)c2ccccc2c1=O	-0.1	10.0	4.9	-3.1	74.7*	-0.5
O=C(COC(=O)c1cccnc1)Nc1ccc2c(c1)OCO2	6.7	5.2	17.7	1.4	-16.6	-0.7
Fc1ccc2cnc(CCO[C@H]3CCCCO3)cc2c1	·	·	·	·	·	-0.2
CC(=O)Nc1ccc(NC(=O)CCOc2ccccc2C)cc1	·	·	2.1	·	·	-0.5
COc1ccccc1NC(=O)c1ccc(-n2cccn2)c([N+](=O)[O-])c1	-0.1	2.5	23.0	-7.3	-7.2	2.0
COc1ccc(CN2CCOCC2)cc1	1.0	-9.5	30.5	-5.3	74.0*	-0.9
Cc1ccccc1/C=N\NC(=O)c1csnn1	1.4	-2.0	-13.1	0.4	-8.7	-0.4
O=C(c1ccc(Cl)cc1)n1c(NCc2ccccc2)n[nH]c1=S	3.9	-7.3	24.3	-0.1	82.5*	0.0
Cc1cccc(C)c1NC(=O)C(CCc1ccccc1)N1CCC(c2ccccc2)CC1 (centres undefined)	·	·	·	·	·	-0.5
O=C(NCc1cccc(Cl)c1)c1ccc(-c2csnn2)cc1	8.9	115.5*	20.0	3.1	-5.6	0.8
O=C(Nc1cccc(Cl)c1)c1cc(N=Nc2ccc([N+](=O)[O-])cc2Cl)ccc1O	-19.7	9.0	49.1	33.3*	15.7	-0.9
CC1=C(C(=O)N2CCCCCC2)CC(CC(=O)NC2CCCC2)C(=O)N1Cc1ccc(C(C)(C)C)cc1 (centres undefined)	·	·	·	·	·	-0.4
CCN(CC)c1ccc(N2C(=O)/C(=C\c3cccs3)SC2=S)cc1	-4.4	-15.2	6.9	-30.0	91.7*[fluorescence artefact?]	-0.6
CCCCn1c(N)c(N(CC(C)C)C(=O)COC(=O)Cc2c(C)nc3ccccc3c2C)c(=O)[nH]c1=O	·	·	15.3	·	·	0.2
